Values after ≈ are worked out from the molar mass of the structure shown.

The record followed here is ChEMBL document CHEMBL3352316, “Optimization of physicochemical properties and safety profile of novel bacterial topoisomerase type II inhibitors (NBTIs) with activity against Pseudomonas aeruginosa” (Bioorg Med Chem, 2014).

For one series, the system named is Escherichia coli. Kind of series: Antimicrobial activity against Escherichia coli W3110 after 18 to 20 hrs by broth microdilution. Type of series: functional. The settings on record: K-12 substr. W3110. The procedure, abridged:
(§1)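 Broth microdilution followed CLSI guidelines in Mueller Hinton broth. Inocula were grown 18–20 h at 35 °C on blood agar. Compound in DMSO was tested in doubling dilutions from 64 to 0.06 µg/mL, at 2% DMSO final. Plates were incubated 18–20 h and read at OD 620 nm. MIC was taken as the concentration giving >90% growth inhibition.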

The target of series [1] is T1, Potassium voltage-gated channel subfamily KQT member 1 (Homo sapiens, UniProt P51787).
T1 sequence (P51787 whole entry): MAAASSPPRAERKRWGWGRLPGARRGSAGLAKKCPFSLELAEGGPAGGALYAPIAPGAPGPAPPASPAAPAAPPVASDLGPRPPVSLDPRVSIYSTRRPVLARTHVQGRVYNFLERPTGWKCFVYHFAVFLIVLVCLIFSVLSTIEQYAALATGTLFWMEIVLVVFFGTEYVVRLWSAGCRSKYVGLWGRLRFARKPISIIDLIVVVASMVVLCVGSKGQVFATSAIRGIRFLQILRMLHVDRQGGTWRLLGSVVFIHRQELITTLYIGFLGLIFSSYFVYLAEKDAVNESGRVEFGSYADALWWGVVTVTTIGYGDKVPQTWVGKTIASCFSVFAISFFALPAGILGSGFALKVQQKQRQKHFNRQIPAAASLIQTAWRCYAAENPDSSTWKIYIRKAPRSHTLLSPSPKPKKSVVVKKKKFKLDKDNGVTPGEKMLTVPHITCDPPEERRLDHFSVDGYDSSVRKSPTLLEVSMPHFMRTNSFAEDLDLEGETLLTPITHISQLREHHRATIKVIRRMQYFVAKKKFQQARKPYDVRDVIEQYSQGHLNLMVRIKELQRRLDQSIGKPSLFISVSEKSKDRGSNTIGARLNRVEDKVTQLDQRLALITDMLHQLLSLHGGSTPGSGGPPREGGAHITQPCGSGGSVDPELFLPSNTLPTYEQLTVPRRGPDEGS
The experiment in a line: Inhibition of potassium channel IKs (unknown origin). The method, boiled down:
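Automated IonWorks patch clamp was run on CHO or HEK cells expressing each channel. A channel-specific voltage pulse was applied before compound and again about 3 min after addition.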

The next series relates to Staphylococcus aureus. Kind of series: Antimicrobial activity against methicillin-susceptible Staphylococcus aureus after 18 to 20 hrs by broth microdilution. In kind it is functional. The method, boiled down: as §1
For a further series, the system named is Klebsiella pneumoniae. Kind of series: Antimicrobial activity against Klebsiella pneumoniae after 18 to 20 hrs by broth microdilution. In kind it is functional. The method, boiled down:
as §1

Series [2] in a line: Half life in beagle dog at 10 mg/kg, iv. Type of series: ADME, organism-based, Canis lupus familiaris. Details: dose 10 mg/kg, route intravenous. The settings on record: in vivo. The method, boiled down:
(§2)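 Male rats (Wistar Han) and Beagle dogs received 10 mg/kg as a 15 min iv infusion. Serial 200 µL whole-blood samples were taken from 0 to 24 h. Plasma levels were measured by LC–MS/MS against a standard curve after methanol protein precipitation. Parameters were estimated non-compartmentally.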

A short description of series [3]: Volume of distribution in rat at 10 mg/kg, iv. Type of series: ADME, organism-based. Also on record: dose 10 mg/kg, route intravenous. Conditions: in vivo. The procedure, abridged: as §2
Series [4] has as its target Sodium-dependent serotonin transporter (Homo sapiens) (UniProt P31645). The experiment in a line: Inhibition of SERT (unknown origin) at 30 uM.
Series [5] addresses Voltage-gated inwardly rectifying potassium channel KCNH2 (Homo sapiens, UniProt Q12809). The experiment in a line: Inhibition of human ERG by cell-based patch clamp method.
The test system of series [6] is Pseudomonas aeruginosa. Kind of series: Antimicrobial activity against Pseudomonas aeruginosa PAO1 in neutropenic mouse thigh infection model assessed as log reduction in CFU at 150 mg/kg/day, ip bid q12 regime starting 2 hrs after infection measured 24 hrs post start of treatment relative to control. In kind it is functional. The settings on record: route intraperitoneal. The method, boiled down: (§3)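 CD-1 mice made neutropenic with intraperitoneal cyclophosphamide 4 days (150 mg/kg) and 1 day (100 mg/kg) before thigh infection with P. aeruginosa PAO1, target inoculum 5 × 10⁵ CFU. Groups of five dosed ip in 5% dextrose with lactic acid pH 5.0. Vehicle-only group included. Thighs removed 24 h after treatment start, weighed, homogenized and plated on tryptic soy agar, 37 °C overnight. Log CFU/g reduction is relative to starting inoculum.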

A short description of series [7]: Partition co-efficient, log D of the compound at pH 7.4 by shake flask method. The settings on record: buffer. In kind it is physicochemical. The procedure, abridged:
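Shake-flask method with 10 mM phosphate buffer pH 7.4 against n-octanol, shaken 1 h at 1200 rpm to equilibrium. Analysis was by LC/UV with MS confirmation.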

Series [8] can be described thus: AUC(infinity) in neutropenic mouse at 200 mg/kg/day, ip bid of total 12 doses. Also on record: dose 200 mg/kg/day, time infinity, route intraperitoneal. Conditions: plasma. In kind it is ADME, organism-based. The procedure, abridged: (§4)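 CD-1 mice were made neutropenic with ip cyclophosphamide, 150 mg/kg at day −4 and 100 mg/kg at day −1, then infected in the thigh with P. aeruginosa PAO1. Dosing was ip, bid q12 from 2 h post-infection, in 5% dextrose with lactic acid pH 5.0. Groups of three mice were killed at timed intervals and cardiac-puncture plasma was analysed by LC–MS/MS.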

The nature of series [9]: Fraction unbound in human plasma by LC/MS-MS analysis. In kind it is ADME, cell-free. The method, boiled down: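 Equilibrium dialysis: 10 µM compound was spiked into human plasma against phosphate buffer and rotated at 37 °C for 16 h. Plasma and buffer concentrations were quantified by LC/MS–MS with a C18 column and ESI MRM detection.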
Series [10] in a line: AUC(infinity) in neutropenic mouse at 100 mg/kg/day, ip bid of total 12 doses. In kind it is ADME, organism-based. Details: dose 100 mg/kg/day, time infinity, route intraperitoneal. Conditions: plasma. The method, boiled down:
as §4

The nature of series [11]: Ratio of fAUC to MIC in Pseudomonas aeruginosa PAO1 in neutropenic mouse thigh infection model at 200 mg/kg/day, ip bid q12h starting 2 h post infection. The settings on record: route intraperitoneal.
Series [12] can be described thus: AUC(infinity) in neutropenic mouse at 150 mg/kg/day, ip bid of total 12 doses. Details: dose 150 mg/kg/day, time infinity, route intraperitoneal. In kind it is ADME, organism-based. The settings on record: plasma. The procedure, abridged: as §4
Series [13] can be described thus: Ratio of fAUC to MIC in Pseudomonas aeruginosa PAO1 in neutropenic mouse thigh infection model at 100 mg/kg/day, ip bid of total 12 doses starting 2 h post infection. Conditions: route intraperitoneal.
The test system of a further series is Canis familiaris. The experiment in a line: Cardiotoxicity in telemetered dog assessed as prolongation of QTc interval at 56 uM, iv as 1 hr infusion. In kind it is toxicity, organism-based, Canis lupus familiaris. Conditions: in vivo, 4 h, in the assay text read “4 hr infusion” for “1 hr infusion”. The procedure, abridged: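 Dogs were dosed by iv infusion in vehicle adjusted to pH 4. ECG intervals were measured and QTcR was corrected for heart rate by individual-animal correction. % change in QTcR was taken against the matched time point of the same animal on vehicle. Infusion was 1 h at 5 mL/kg/h (5% dextrose) or 4 h at 2 mL/kg/h (5% mannitol/0.1 M tartaric acid), with readings at infusion end.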

For another series, the system named is Cavia porcellus. The experiment in a line: Cardiotoxicity in anesthetized guinea pig assessed as change in monophasic action potential duration at 90% repolarization at free drug 86 uM, iv as 17-min infusion. In kind it is toxicity, organism-based. The settings on record: in vivo. The method, boiled down:
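Male guinea pigs were anaesthetized with Nembutal, ventilated, vagotomized and given propranolol 0.5 mg/kg iv. MAPD90 was recorded during pacing. Compound in 5% dextrose was infused iv over two 17-min periods: 17 mg/kg at 0.1 mL/kg min, then 51 mg/kg at 0.2 mL/kg min. Blood was sampled at each level, and % change was taken from each animal's time-zero baseline.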

In series [14] the test system is Pseudomonas aeruginosa. Kind of series: Antimicrobial activity against Pseudomonas aeruginosa PAO1 in neutropenic mouse thigh infection model assessed as log reduction in CFU at 200 mg/kg/day, ip bid q12 regime starting 2 hrs after infection measured 24 hrs post start of treatment relative to control. In kind it is functional. Conditions: route intraperitoneal. The procedure, abridged: as §3

Sequence of Sodium-dependent serotonin transporter (Homo sapiens) (P31645 whole entry, looked up): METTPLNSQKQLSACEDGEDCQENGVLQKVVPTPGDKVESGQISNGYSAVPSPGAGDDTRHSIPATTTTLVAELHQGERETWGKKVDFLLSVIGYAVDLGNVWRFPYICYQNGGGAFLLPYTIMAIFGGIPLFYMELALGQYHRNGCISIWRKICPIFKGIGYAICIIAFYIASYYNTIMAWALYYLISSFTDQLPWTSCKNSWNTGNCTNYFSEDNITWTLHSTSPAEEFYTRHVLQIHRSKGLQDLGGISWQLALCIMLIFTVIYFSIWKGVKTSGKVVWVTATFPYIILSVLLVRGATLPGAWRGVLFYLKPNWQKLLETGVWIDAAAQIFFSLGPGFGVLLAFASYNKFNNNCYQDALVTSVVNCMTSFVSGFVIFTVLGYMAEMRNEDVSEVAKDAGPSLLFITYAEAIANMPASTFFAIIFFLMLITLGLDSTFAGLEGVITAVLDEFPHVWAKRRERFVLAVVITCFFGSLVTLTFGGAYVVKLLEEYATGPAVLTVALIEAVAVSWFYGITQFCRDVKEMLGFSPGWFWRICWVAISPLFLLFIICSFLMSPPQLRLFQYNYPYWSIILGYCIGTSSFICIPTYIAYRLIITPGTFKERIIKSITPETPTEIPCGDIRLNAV
Sequence of Voltage-gated inwardly rectifying potassium channel KCNH2 (Q12809 whole entry): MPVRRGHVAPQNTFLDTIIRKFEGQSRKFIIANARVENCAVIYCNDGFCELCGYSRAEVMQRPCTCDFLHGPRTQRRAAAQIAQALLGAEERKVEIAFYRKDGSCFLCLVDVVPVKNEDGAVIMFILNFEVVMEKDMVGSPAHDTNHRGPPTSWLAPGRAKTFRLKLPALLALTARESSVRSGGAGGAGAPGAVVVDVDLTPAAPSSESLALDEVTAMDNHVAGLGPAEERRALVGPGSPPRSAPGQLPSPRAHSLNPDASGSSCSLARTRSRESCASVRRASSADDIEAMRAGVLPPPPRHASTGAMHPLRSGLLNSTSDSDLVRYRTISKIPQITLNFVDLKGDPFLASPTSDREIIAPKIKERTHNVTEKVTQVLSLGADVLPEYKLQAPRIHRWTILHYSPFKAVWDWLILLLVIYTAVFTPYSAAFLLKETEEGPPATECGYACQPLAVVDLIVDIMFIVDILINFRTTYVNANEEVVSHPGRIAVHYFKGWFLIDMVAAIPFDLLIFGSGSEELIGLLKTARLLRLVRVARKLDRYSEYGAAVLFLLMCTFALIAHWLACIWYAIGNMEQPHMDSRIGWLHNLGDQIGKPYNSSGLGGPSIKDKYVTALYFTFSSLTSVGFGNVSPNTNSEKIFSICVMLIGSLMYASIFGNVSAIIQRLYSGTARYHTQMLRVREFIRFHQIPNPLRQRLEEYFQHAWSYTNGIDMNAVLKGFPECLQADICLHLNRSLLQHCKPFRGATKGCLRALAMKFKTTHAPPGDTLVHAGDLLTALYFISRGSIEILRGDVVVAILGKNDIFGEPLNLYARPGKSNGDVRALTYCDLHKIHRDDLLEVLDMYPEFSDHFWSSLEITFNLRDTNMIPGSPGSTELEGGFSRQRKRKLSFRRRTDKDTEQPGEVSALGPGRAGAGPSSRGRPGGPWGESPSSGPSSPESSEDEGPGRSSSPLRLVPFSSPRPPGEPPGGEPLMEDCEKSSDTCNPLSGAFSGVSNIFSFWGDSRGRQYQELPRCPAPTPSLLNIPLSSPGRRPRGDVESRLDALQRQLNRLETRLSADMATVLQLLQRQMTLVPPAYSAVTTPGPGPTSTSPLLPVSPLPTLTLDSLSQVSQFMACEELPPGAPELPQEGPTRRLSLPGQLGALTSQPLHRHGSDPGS

For `COc1ccc2ncc(=O)n(CCN3CCC(NCc4ccc5c(n4)NC(=O)CO5)CC3)c2c1`, the MIC90 was 0.13 µg/mL (≈ 0.28 µM) with Escherichia coli, 0.03 µg/mL (≈ 0.0646 µM) against Staphylococcus aureus and 4 µg/mL (≈ 8.61 µM) against Klebsiella pneumoniae. Besides, in series [1], the IC50 is over 100 µM. Moreover, the half-life in series [2] was 13 h. Besides, the Vd in series [3] was found to be 23 L/kg. This compound gave an inhibition in [4] of 77%.
`N[C@@H](Cn1c(=O)cnc2ccc(F)cc21)[C@H]1CC[C@H](NCc2ncc3c(n2)NC(=O)CO3)CC1`: the IC50 in [5] and in series [1] was over 333 µM throughout. Besides, the FC in the series with Pseudomonas aeruginosa [6] stood at 1.3; with Pseudomonas aeruginosa [14], 2.5. The logD in [7] was -0.32. Besides, the MIC90 against Escherichia coli is under 0.06 µg/mL; in the series on Staphylococcus aureus, 1 µg/mL (≈ 2.14 µM); in the series on Klebsiella pneumoniae it was 16 µg/mL (≈ 34.2 µM). Further, the values for the total exposure AUC(0-inf) in [8], in series [10] and in series [12] were 29900 ng·h/mL, 14800 ng·h/mL and 20100 ng·h/mL, respectively. Besides, in series [9], the fraction unbound worked out at 0.73. Moreover, the fAUC/MIC in [11] came to 23; in series [13], 12. In series [2], this compound showed a half-life of 9 h. Besides, in series [3], the Vd was 9 L/kg. The same compound came in with an inhibition in series [4] of 32%. The Activity in the series on Canis familiaris is reported as 9%; in the series with Cavia porcellus, “Toxic”.
